Activity calls are given as the source filed them. The calls are words filed in the database; no cut-off is given here.
Assays:
[1] = Inhibition of HIV1 Rev expressed in african green monkey 5BD.1 cells assessed as inhibition of p24 antigen treated for 16 hrs after washout with medium again readded for 24 hrs by ELISA
[2] = system: HeLa; experiment: Inhibition of HIV1 Rev expressed in human HeLa cells co-expressing firefly luciferase reporter gene assessed as inhibition of firefly luciferase expression after 24 hrs; format: cell-based; conditions: Human immunodeficiency virus 1
How it was run: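 HeLa line with an integrated Rev-dependent Renilla luciferase reporter, plus firefly luciferase and HIV-1 IIIB Rev under Tet-Off control. Doxycycline was removed to induce expression alongside compound at various concentrations. Cells were plated at 2 × 10^4/well in triplicate.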

[3] = Cytotoxicity against human MT4 cells after 5 days by MTS assay; format: cell-based; conditions: read-out: TC50
How it was run: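 MT-4 T cells were incubated with compound for 5 days. Toxicity was by MTS tetrazolium reduction, with formazan absorbance at 492 nm compared with cells given no compound.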

[4] = Cytotoxicity against african green monkey 5BD.1 cells after 2 days by MTS assay; format: cell-based; conditions: chlorocebus aethiops, read-out: TC50
How it was run: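 5BD.1 cells (COS-derived, Rev-dependent Gag-Pol particle producers; 20,000/well) were given compound at 0.1–30 μM for 16 h, then refreshed with compound for 24 h more. Cells were collected at 40 h for the MTS proliferation assay, with formazan read at 492 nm versus untreated cells. TC50 was by curve fit.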

[5] = Inhibition of HIV1 Rev expressed in human HeLa cells co-expressing renilla luciferase reporter gene assessed as inhibition of renilla luciferase expression after 24 hrs; format: cell-based; conditions: Human immunodeficiency virus 1, HeLa
How it was run: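 HeLa line with stably integrated Rev-dependent Renilla luciferase reporter (CMV promoter) plus bicistronic firefly luciferase/HIV-1 IIIB rev construct under Tet-Off; doxycycline withdrawn to induce Rev and both luciferases while compound added at various concentrations.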

[6] = system: Human immunodeficiency virus 1; experiment: Antiviral activity against HIV1 infected in TNFalpha-stimulated human U1 cells assessed as inhibition of Pr55gag synthesis at 10 uM after 24 hrs by Western blotting; format: functional, organism-based
How it was run: (§1)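 U1 cells carrying integrated provirus were induced with TNF-α and given compound (5 or 10 μM). After 24 h, cells were harvested and analysed by Western blot for p24, Pr55gag and Nef using p24- and Nef-specific monoclonal antibodies.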

[7] = system: Human immunodeficiency virus 1; experiment: Antiviral activity against HIV1 NL4-3 infected in human 293T cells assessed as inhibition of p24 synthesis at 10 uM after 24 hrs by Western blotting
[8] = system: Human immunodeficiency virus 1; experiment: Antiviral activity against HIV1 infected in TNFalpha-stimulated human U1 cells assessed as inhibition of p24 synthesis at 10 uM after 24 hrs by Western blotting; format: functional, organism-based
How it was run: as §1

[9] = system: Human immunodeficiency virus 1; experiment: Antiviral activity against HIV1 Brazilian isolate 93BR021 infected in PHA-stimulated human PBMC assessed as inhibition of viral replication after 7 days; format: functional, organism-based; conditions: Human immunodeficiency virus 1, Brazilian isolate 93BR021, 168 h
How it was run: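 PHA-stimulated (4 μg/ml, 48–72 h) PBMCs pooled from at least two donors, kept in 20 U/ml IL-2, 5 × 10^4 cells/well. Infected with primary isolate 93BR021 (CCR5-tropic, subtype B) at MOI ≈0.1 with nine compound concentrations, triplicate wells, for 7 days. Supernatant reverse transcriptase activity was read, then cell MTS toxicity. EC50 was interpolated between bracketing points.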

[10] = system: Human immunodeficiency virus 1; experiment: Antiviral activity against HIV1 NL4-3 infected in human SupT1 cells assessed as inhibition of viral growth at 1 uM after 30 days by p24 ELISA; format: functional, organism-based; conditions: SUP-T1
How it was run: (§2)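 SupT1 cells (5 × 10^6) were Polybrene-treated and infected with NL4-3 (50 ng p24 equivalents), then washed. They were cultured in RPMI/10% FCS with compound at fixed levels (0.8 and 8 μM, or 1 and 10 μM) or none. Cultures were split every 3 days with fresh compound-containing medium for 30–31 days. Supernatant p24 was measured by ELISA.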

[11] = system: Human immunodeficiency virus 1; experiment: Inhibition of HIV1 Rev-radiolabeled Rev response element interaction at up to 100 uM after 10 mins by electrophoretic mobility shift assay
How it was run: (§3)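 A 234-bp RRE RNA was transcribed with [32P]UTP and T7 polymerase, then refolded (80°C 3 min, slow cooling). RRE (0.5 ng) was incubated with bacterial Rev (38 ng) in HEPES-KOH pH 7.8, 200 mM KCl, 4 mM MgCl2, glycerol with compound (up to 100 μM) on ice for 10 min. Complexes were resolved by PAGE and read by phosphorimager.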

[12] = system: Human immunodeficiency virus 1; experiment: Antiviral activity against HIV1 infected in TNFalpha-stimulated human U1 cells assessed as inhibition of viral replication after 72 hrs; format: functional, organism-based; conditions: for EC50: Human immunodeficiency virus 1, U1, 72 h
How it was run: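 U1 cells (50,000/ml, RPMI/10% FCS) were induced with 5 ng/ml TNF-α and given compound at the same time over a six-point range from 0 to 11.9 or 25.1 μM, for 3 days. Supernatant reverse transcriptase activity was read. Cell toxicity was by MTS reduction (formazan at 492 nm) relative to untreated cells. Values were interpolated between bracketing points.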

[13] = system: Human immunodeficiency virus 1; experiment: Antiviral activity against HIV1 infected in TNFalpha-stimulated human U1 cells assessed as inhibition of Nef synthesis at 10 uM after 24 hrs by Western blotting; format: functional, organism-based
How it was run: as §1

[14] = system: Human immunodeficiency virus 1; experiment: Antiviral activity against HIV1 NL4-3 infected in human SupT1 cells assessed as inhibition of viral growth at 10 uM after 30 days by p24 ELISA; format: functional, organism-based; conditions: SUP-T1
How it was run: as §2

[15] = system: Human immunodeficiency virus 1; experiment: Antiviral activity against HIV1 NL4-3 infected in human 293T cells assessed as inhibition of Nef synthesis at 10 uM after 24 hrs by Western blotting
[16] = Inhibition of Mason-Pfizer monkey virus […]constitutive transport element-mediated p24 antigen production expressed in human HEK 293T cells after 72 hrs
[17] = Inhibition of HIV1 Rev-Rev response element-mediated p24 antigen production expressed in human HEK 293T cells after 72 hrs; conditions: Human immunodeficiency virus 1, HEK-293T
[18] = system: HEK-293T; experiment: as above; conditions: Human immunodeficiency virus 1
[19] = system: Human immunodeficiency virus 1; experiment: Antiviral activity against HIV1 infected in TNFalpha-stimulated human U1 cells assessed as inhibition of p24 synthesis at 5 uM after 24 hrs by Western blotting; format: functional, organism-based
How it was run: as §1

[20] = system: Human immunodeficiency virus 1; experiment: Antiviral activity against HIV1 NL4-3 infected in human 293T cells assessed as inhibition of Nef synthesis at 8 uM after 24 hrs by Western blotting
[21] = system: Human immunodeficiency virus 1; experiment: Antiviral activity against HIV1 infected in TNFalpha-stimulated human U1 cells assessed as inhibition of Pr55gag synthesis at 5 uM after 24 hrs by Western blotting; format: functional, organism-based
How it was run: as §1

[22] = system: Human immunodeficiency virus 1; experiment: Antiviral activity against HIV1 NL4-3 infected in human SupT1 cells assessed as inhibition of viral growth at 0.8 uM after 30 days by p24 ELISA; format: functional, organism-based; conditions: SUP-T1
How it was run: as §2

[23] = system: U1; experiment: Cytotoxicity against human U1 cells after 3 days by MTS assay; format: cell-based; conditions: u1, 72 h
[24] = system: Human immunodeficiency virus 1; experiment: Antiviral activity against HIV1 NL4-3 infected in human SupT1 cells assessed as inhibition of viral growth at 8 uM after 30 days by p24 ELISA; format: functional, organism-based; conditions: SUP-T1
How it was run: as §2

[25] = system: Human immunodeficiency virus 1; experiment: Antiviral activity against HIV1 infected in TNFalpha-stimulated human U1 cells assessed as inhibition of Nef synthesis at 5 uM after 24 hrs by Western blotting; format: functional, organism-based
How it was run: as §1

[26] = system: Human immunodeficiency virus 1; experiment: Antiviral activity against HIV1 NL4-3 infected in human 293T cells assessed as inhibition of p24 synthesis at 8 uM after 24 hrs by Western blotting
[27] = system: Human immunodeficiency virus 1; experiment: Inhibition of HIV1 Rev-radiolabeled Rev response element interaction after 10 mins by electrophoretic mobility shift assay
How it was run: as §3

With `COc1ccc2cc3c(N)n[nH]c3nc2c1` the EC50 [1] was 0.9 µM, the TC50 [2] was 8.41 µM and the CC50 at 120 h [3] was 20 µM. It also gave a CC50 at 48 h [4] of over 30 µM and an EC50 [5] of 0.48 µM.
Work on `CCC(=C/[C@H](C)C/C=C/C(C)=C/[C@@H](C)C(=O)[C@@H](C)[C@H](O)[C@@H](C)C/C(C)=C/C(=O)O)/C=C/[C@@H]1OC(=O)C=C[C@@H]1C` [LEPTOMYCIN B] yielded a TC50 [2] of 0.02 µM and an EC50 [5] of 0.00822 µM.
With `CCc1c(C(=O)Nc2ccccc2)c(C)nc2sc(C(N)=O)c(N)c12` the EC50 [1] was 3 µM, the TC50 [2] was 7.91 µM and the CC50 at 120 h [3] was over 100 µM. The CC50 at 48 h [4] was over 30 µM and the EC50 [5] was 2.42 µM.
For `CCOC(=O)c1c(N)ncn1-c1ccccc1`, the EC50 [1] was 30 µM, the TC50 [2] was 33 µM and the CC50 at 120 h [3] was over 100 µM. It also gave a CC50 at 48 h [4] of over 30 µM and an EC50 [5] of 11 µM.
For `CCc1c(C)nc2sc(C(N)=O)c(N)c2c1C`, the EC50 [1] was 0.9 µM, the Activity [6] was “Active” and the Activity [7] was “Active”. The Activity [8] was “Active”, the EC50 [9] was 0.29 µM and the Activity [10] was “Active”. The inhibition [11] was “inactive”, the Activity [12] was “Dose-dependent effect” and the EC50 [12] was 0.4 µM. The TC50 [2] was over 37.6 µM, the Activity [13] was “inactive” and the CC50 at 120 h [3] was 32 µM. For the same compound, the Activity [14] was “Active”, the Activity [15] was “inactive” and the CC50 at 48 h [4] was over 30 µM. It also gave an EC50 [5] of 1.07 µM, an EC50 [16] of over 15 µM and an EC50 [17] of 3.8 µM. The inhibition [18] was “Dose-dependent effect”.
In the case of `Fc1ccc(Nc2ncnc3ccccc23)cc1Cl`, the EC50 [1] is reported as 3 µM, the TC50 [2] is reported as over 40.8 µM and the CC50 at 48 h [4] is reported as over 30 µM. The EC50 [5] was 8.98 µM.
With `Cc1cn([C@H]2C[C@H](N=[N+]=[N-])[C@@H](CO)O2)c(=O)[nH]c1=O` [ZIDOVUDINE] the EC50 [9] was 2.47 µM.
With `COc1cccc(NC(=O)c2cc(Cl)nnc2Cl)c1` the EC50 [1] was 4.9 µM, the TC50 [2] was 18.5 µM and the CC50 at 120 h [3] was 50 µM. It also gave a CC50 at 48 h [4] of over 30 µM and an EC50 [5] of 8 µM.
`Cc1ccc(NC(=O)c2sc(Cl)nc2C(F)(F)F)cc1` showed an EC50 [1] of 1.9 µM, a TC50 [2] of over 39.5 µM and a CC50 at 120 h [3] of 18 µM. The CC50 at 48 h [4] was 25 µM and the EC50 [5] was 9.73 µM.
Compound `COC(=O)c1c(N)ncn1-c1ccc(C)cc1` has an EC50 [1] of 22 µM, a TC50 [2] of over 41.8 µM and a CC50 at 120 h [3] of over 100 µM. It also gave a CC50 at 48 h [4] of over 30 µM and an EC50 [5] of 11.2 µM.
For `CS(=O)(=O)c1ncc(-c2ccc(Br)cc2)cn1`, the EC50 [1] was 0.2 µM, the TC50 [2] was 30.9 µM and the CC50 at 120 h [3] was 10 µM. For the same compound, the CC50 at 48 h [4] was over 30 µM and the EC50 [5] was 7.48 µM.
For `COc1ccc2nc(C(F)(F)F)c(C#N)c(N)c2c1`, the EC50 [1] was 2.5 µM, the Activity [19] was “Active” and the EC50 [9] was 0.63 µM. For the same compound, the inhibition [11] was “inactive”, the Activity [20] was “inactive” and the Activity [21] was “Active”. The Activity [12] was “Dose-dependent effect”, the EC50 [12] was under 0.25 µM and the TC50 [2] was 17.2 µM. For the same compound, the CC50 at 120 h [3] was 28 µM, the Activity [22] was “Active” and the CC50 at 48 h [4] was over 30 µM. For the same compound, the Activity [23] was “Toxic”, the Activity [24] was “Active” and the Activity [25] was “inactive”. For the same compound, the Activity [26] was “Active”, the EC50 [5] was 2.24 µM and the EC50 [16] was over 15 µM. The EC50 [17] was 1.9 µM and the inhibition [18] was “Dose-dependent effect”.
For `O=c1c2ccccc2n2nnc3ccc(NCCCN4CCN(CCCNc5ccc6nnn7c8ccccc8c(=O)c5c67)CC4)c1c32` [TEMACRAZINE], the EC50 [12] was 2 µM.
In the case of `NC[C@@H]1O[C@H](O[C@H]2[C@@H](O)[C@H](O[C@@H]3[C@@H](O)[C@H](N)C[C@H](N)[C@H]3O[C@H]3O[C@H](CN)[C@@H](O)[C@H](O)[C@H]3N)O[C@@H]2CO)[C@H](N)[C@@H](O)[C@@H]1O`, the inhibition [27] is reported as “Active”.
Work on `CC(=O)Nc1cccc2n[se]nc12` yielded an EC50 [1] of 10 µM, a TC50 [2] of 51.6 µM and a CC50 at 120 h [3] of over 100 µM. The CC50 at 48 h [4] was over 30 µM and the EC50 [5] was 8.99 µM.

— ChEMBL document CHEMBL1687710, “Heterocyclic compounds that inhibit Rev-RRE function and human immunodeficiency virus type 1 replication” (Antimicrob Agents Chemother, 2008)
